Molecules are shown by their SMILES.

The Ki is a measure of affinity in units of concentration, obtained from inhibition or displacement. Read a high Ki as weaker binding.

The target in one data set is Histamine H3 receptor (Homo sapiens, UniProt Q9Y5N1). Put plainly: Binding affinity to human histamine H3 receptor. An outline of the steps: (§1)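 Means of at least three independent experiments, each run in triplicate; standard error of the mean reported.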
The target in data set [1] is Sodium-dependent serotonin transporter (Rattus norvegicus, UniProt P31652). Put plainly: Binding affinity to rat SERT. The method, boiled down: as §1
Sequence of Sodium-dependent serotonin transporter (Rattus norvegicus, UniProt P31652) (P31652 whole entry): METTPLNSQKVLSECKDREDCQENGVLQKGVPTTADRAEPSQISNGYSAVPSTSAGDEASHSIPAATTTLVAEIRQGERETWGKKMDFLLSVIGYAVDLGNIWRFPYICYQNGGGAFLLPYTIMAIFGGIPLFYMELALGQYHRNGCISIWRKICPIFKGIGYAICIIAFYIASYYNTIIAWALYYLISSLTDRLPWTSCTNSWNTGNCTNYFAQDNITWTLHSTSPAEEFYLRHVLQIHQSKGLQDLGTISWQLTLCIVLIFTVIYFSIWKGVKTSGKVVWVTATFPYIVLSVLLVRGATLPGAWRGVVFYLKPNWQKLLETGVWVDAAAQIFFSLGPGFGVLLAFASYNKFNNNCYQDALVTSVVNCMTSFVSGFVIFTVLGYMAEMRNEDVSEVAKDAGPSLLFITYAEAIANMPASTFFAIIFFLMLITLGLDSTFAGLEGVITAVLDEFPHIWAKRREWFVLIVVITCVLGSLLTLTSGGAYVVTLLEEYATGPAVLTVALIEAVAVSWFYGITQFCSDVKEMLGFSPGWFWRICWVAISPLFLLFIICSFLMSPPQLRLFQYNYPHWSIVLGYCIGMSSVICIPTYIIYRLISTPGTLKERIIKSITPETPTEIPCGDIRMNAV
Data set [2] has as its target Sodium-dependent serotonin transporter (Homo sapiens, UniProt P31645). Put plainly: Binding affinity to human SERT.
For another data set, the system named is Mus musculus. Put plainly: Effect on 5-HTP-induced head twitch in mouse at 10 mg/kg, ip after 1 hr relative to control. The note with it: route intraperitoneal. Type of data set: functional. The method, boiled down:
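5-HTP-induced head-twitch model in mice. Test agent given at 10 mg/kg intraperitoneally, n = 4 per compound. Head twitches scored at 1 h and 24 h post-dose and expressed as percent of the control response.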

The nature of data set [3]: Drug level in mouse brain at 10 mg/kg, ip after 1 hr. It counts as ADME, organism-based. On the set-up: dose 10 mg/kg, route intraperitoneal. The note with it: read-out: Drug uptake. An outline of the steps:
(§2)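 Mice given a single 10 mg/kg intraperitoneal dose. Brain drug concentration measured at 1 h and at 24 h post-dose, n = 3.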

Data set [4] can be described thus: Drug level in mouse brain at 10 mg/kg, ip after 24 hrs. It counts as ADME, organism-based. Further details: dose 10 mg/kg, route intraperitoneal. The note with it: read-out: Drug uptake. The method, boiled down:
as §2

Sequence of Sodium-dependent serotonin transporter (Homo sapiens, UniProt P31645) (P31645 whole entry): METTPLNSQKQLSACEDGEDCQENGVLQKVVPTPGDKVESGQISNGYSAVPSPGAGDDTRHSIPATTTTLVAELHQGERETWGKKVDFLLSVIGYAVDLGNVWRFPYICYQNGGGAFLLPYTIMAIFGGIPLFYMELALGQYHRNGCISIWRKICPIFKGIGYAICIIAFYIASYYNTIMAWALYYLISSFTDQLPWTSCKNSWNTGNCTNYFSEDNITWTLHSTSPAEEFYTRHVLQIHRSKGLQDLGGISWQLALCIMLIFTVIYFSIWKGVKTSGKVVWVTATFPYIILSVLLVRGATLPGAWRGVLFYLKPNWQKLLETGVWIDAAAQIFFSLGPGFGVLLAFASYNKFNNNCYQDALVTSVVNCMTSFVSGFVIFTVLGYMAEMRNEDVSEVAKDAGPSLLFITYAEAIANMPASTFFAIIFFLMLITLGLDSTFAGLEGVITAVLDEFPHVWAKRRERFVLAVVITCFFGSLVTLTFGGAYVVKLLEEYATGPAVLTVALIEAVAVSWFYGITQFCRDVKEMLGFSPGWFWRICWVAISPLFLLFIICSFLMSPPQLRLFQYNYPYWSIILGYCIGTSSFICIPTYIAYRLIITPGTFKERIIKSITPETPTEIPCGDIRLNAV
Sequence of Histamine H3 receptor (Q9Y5N1 whole entry): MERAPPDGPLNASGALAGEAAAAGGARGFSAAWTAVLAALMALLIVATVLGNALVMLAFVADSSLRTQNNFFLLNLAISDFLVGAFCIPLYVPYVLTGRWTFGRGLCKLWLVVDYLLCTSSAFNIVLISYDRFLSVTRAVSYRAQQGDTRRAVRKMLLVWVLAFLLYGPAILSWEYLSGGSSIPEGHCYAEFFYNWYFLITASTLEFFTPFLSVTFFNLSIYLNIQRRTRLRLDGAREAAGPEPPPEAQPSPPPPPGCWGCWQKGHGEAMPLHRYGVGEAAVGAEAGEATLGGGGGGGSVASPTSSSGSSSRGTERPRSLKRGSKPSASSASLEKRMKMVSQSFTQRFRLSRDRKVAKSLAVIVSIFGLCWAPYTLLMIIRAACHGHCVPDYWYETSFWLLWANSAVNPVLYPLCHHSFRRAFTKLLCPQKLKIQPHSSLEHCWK

Take `COc1ccc(C2CN(C)Cc3cc(OCCCN4CCN(c5ccc(C#N)cc5)CC4)ccc32)cc1` (centres undefined): the inhibition constant (Ki) on Histamine H3 receptor was 144 nM; in data set [1], 3.3 nM; in data set [2], 8 nM.
In the same order, the values of `COc1ccc(C2CN(C)Cc3cc(OCCCN4CCN(C(C)C)CC4)ccc32)cc1` (centres undefined) are 9.7 nM, 1.3 nM and 1.8 nM.
Consider `COc1ccc(C2CN(C)Cc3cc(OCCCN4CCN(C(=O)c5ccncc5)CC4)ccc32)cc1` (centres undefined), for which the inhibition constant (Ki) at Histamine H3 receptor was determined as 2840 nM; in data set [1] it was 21 nM; in data set [2], 19 nM.
With `COc1ccc(C2CN(C)Cc3cc(OCCCN4CCN(C(=O)c5cccn5C)CC4)ccc32)cc1` (centres undefined), the inhibition constant (Ki) on Histamine H3 receptor worked out at 2610 nM; in data set [1] it was 8.4 nM; in data set [2], 8.8 nM.
Consider `COc1ccc(C2CN(C)Cc3cc(OCCCNC4CC4)ccc32)cc1` (centres undefined), for which the inhibition constant (Ki) is 38 nM at Histamine H3 receptor, 3 nM in data set [1] and 19.3 nM in data set [2].
As for `COc1ccc(C2CN(C)Cc3cc(OCCCN4CCC(CO)CC4)ccc32)cc1` (centres undefined), the values for the Ki (at Histamine H3 receptor; in data set [1]; in data set [2]) were 9.5 nM, 2 nM and 3.2 nM, respectively.
With `COc1ccc(C2CN(C)Cc3cc(OCCCN4CC(F)(F)C4)ccc32)cc1` (centres undefined), the values for the Ki (at Histamine H3 receptor; in data set [2]) were 69 nM and 2.9 nM, respectively.
As to `COc1ccc(C2CN(C)Cc3cc(OCCCN4CCS(=O)(=O)CC4)ccc32)cc1` (centres undefined), the Ki at Histamine H3 receptor stood at 106 nM; in data set [1], 6.3 nM; in data set [2], 12 nM.
Molecule `COc1ccc(C2CN(C)Cc3cc(OCCCN4CCC(F)CC4)ccc32)cc1` (centres undefined) had an Activity in the data set with Mus musculus of over 500%. For the same molecule, the Ki in data set [1] was determined as 1.6 nM; in data set [2], 2.9 nM. The concentration at 1 h in data set [3] was determined as 6.1 µM. In addition, the concentration at 24 h in data set [4] was 2.5 µM.
As for `COc1ccc(C2CN(C)Cc3cc(OCCCN4CCC(F)(F)CC4)ccc32)cc1` (centres undefined), the figures for the Ki (at Histamine H3 receptor; in data set [1]; in data set [2]) were 8.7 nM, 5.7 nM and 6.5 nM, respectively.
Take `CCN(CC)CCCOc1ccc2c(c1)CN(C)CC2c1ccc(OC)cc1` (centres undefined): the inhibition constant Ki at Histamine H3 receptor is 1.7 nM; in data set [1], 2.2 nM.
As for `COc1ccc(C2CN(C)Cc3cc(OCCCN4CCN(C(=O)C(C)C)CC4)ccc32)cc1` (centres undefined), the results for the Ki (at Histamine H3 receptor; in data set [1]; in data set [2]) were 509 nM, 15 nM and 15 nM, respectively.
Consider `COc1ccc(C2CN(C)Cc3cc(OCCCN4CCC(F)(F)C4)ccc32)cc1` (centres undefined), for which the inhibitory constant (Ki) at Histamine H3 receptor is 9.5 nM; in data set [1], 8 nM; in data set [2] it was 7.3 nM.
Consider `COc1ccc(C2CN(C)Cc3cc(OCCCN4CCN(C(C)=O)CC4)ccc32)cc1` (centres undefined), for which the values for the inhibitory constant (Ki) (at Histamine H3 receptor; in data set [1]; in data set [2]) were 267 nM, 15 nM and 42 nM, respectively.
For the molecule `COc1ccc(C2CN(C)Cc3cc(OCCCN4CCOCC4)ccc32)cc1` (centres undefined), the Activity in the data set on Mus musculus is on record as over 500%. Besides, the inhibition constant Ki was 3.8 nM on Histamine H3 receptor, 4.8 nM in data set [1] and 6.5 nM in data set [2]. Besides, the concentration at 1 h in data set [3] was 12.5 µM. For the same molecule, the concentration at 24 h in data set [4] is under 1 µM.
On to `CCNCCCOc1ccc2c(c1)CN(C)CC2c1ccc(OC)cc1` (centres undefined), for which the Ki on Histamine H3 receptor came to 47 nM; in data set [1], 0.73 nM; in data set [2] it was 3.4 nM.
With `COc1ccc(C2CN(C)Cc3cc(OCCCN4CCC(O)CC4)ccc32)cc1` (centres undefined), the Ki on Histamine H3 receptor is 11 nM; in data set [1], 1.2 nM; in data set [2], 3.8 nM.
For `COc1ccc(C2CN(C)Cc3cc(OCCCN4CCN(c5ccc(C(F)(F)F)cc5)CC4)ccc32)cc1` (centres undefined), the inhibition constant (Ki) at Histamine H3 receptor worked out at 1440 nM; in data set [1], 25 nM; in data set [2], 33 nM.
In the case of `COc1ccc(C2CN(C)Cc3cc(OCCCN4CCN(C5CC5)CC4)ccc32)cc1` (centres undefined), the Ki at Histamine H3 receptor came out at 30 nM; in data set [1], 10 nM; in data set [2], 18 nM.
The matching figures for `COc1ccc(C2CN(C)Cc3cc(OCCCN4CCN(c5nccs5)CC4)ccc32)cc1` (centres undefined): 268 nM, 2.7 nM and 5.3 nM.
In the case of `COc1ccc(C2CN(C)Cc3cc(OCCCN4CCN(c5ccccc5O)CC4)ccc32)cc1` (centres undefined), the figures for the Ki (at Histamine H3 receptor; in data set [1]; in data set [2]) were 1110 nM, 5.7 nM and 7.2 nM, respectively.
For the molecule `COc1ccc(C2CN(C)Cc3cc(OCCCN4CCC4)ccc32)cc1` (centres undefined), the Ki in data set [1] was found to be 1 nM; in data set [2], 4.8 nM.
Take `CCN1CCN(CCCOc2ccc3c(c2)CN(C)CC3c2ccc(OC)cc2)CC1` (centres undefined): the figures for the Ki (on Histamine H3 receptor; in data set [1]) were 12 nM and 1.5 nM, respectively.
Turning to `COc1ccc(C2CN(C)Cc3cc(OCCCN4CCC(C(F)(F)F)CC4)ccc32)cc1` (centres undefined), the figures for the Ki (at Histamine H3 receptor; in data set [1]; in data set [2]) were 40 nM, 19 nM and 14 nM, respectively.
On to `COc1ccc(C2CN(C)Cc3cc(OCCCN(C4CC4)C4CC4)ccc32)cc1` (centres undefined), for which the values for the Ki (at Histamine H3 receptor; in data set [1]; in data set [2]) were 7.4 nM, 7.6 nM and 9.7 nM, respectively.
Take `COc1ccc(C2CN(C)Cc3cc(OCCCN4CCC(C#N)CC4)ccc32)cc1` (centres undefined): the inhibition constant (Ki) is 7.4 nM at Histamine H3 receptor, 5.3 nM in data set [1] and 5.3 nM in data set [2].
Consider `COc1ccc(C2CN(C)Cc3cc(OCCCN4CCN(c5ccncc5)CC4)ccc32)cc1` (centres undefined), for which the figures for the Ki (at Histamine H3 receptor; in data set [1]; in data set [2]) were 3.3 nM, 5.3 nM and 4 nM, respectively.
As to `COc1ccc(C2CN(C)Cc3cc(OCCCN4CCCC(F)(F)C4)ccc32)cc1` (centres undefined), the Ki worked out at 10 nM in data set [1] and 8.2 nM in data set [2].

(Values after ChEMBL document CHEMBL1146292, “Dual serotonin transporter/histamine H3 ligands: Optimization of the H3 pharmacophore” (Bioorg Med Chem Lett, 2007).)
